Measured values reported in publication PMC9299185 (Pest Management Science, 2021).
Where two headings read alike, the source gives them in different places.

How the values were obtained:
[1] = biological target: T1, honey bee CYP9Q3 (Apis mellifera, UniProt A0A7M7LMV1); assay: Fluorescence-based BOMFC probe assay with recombinantly expressed CYP9Q3; assay type: biochemical; conditions: for Hill slope CYP9Q3: fungicides
T1 sequence (A0A7M7LMV1 1-517): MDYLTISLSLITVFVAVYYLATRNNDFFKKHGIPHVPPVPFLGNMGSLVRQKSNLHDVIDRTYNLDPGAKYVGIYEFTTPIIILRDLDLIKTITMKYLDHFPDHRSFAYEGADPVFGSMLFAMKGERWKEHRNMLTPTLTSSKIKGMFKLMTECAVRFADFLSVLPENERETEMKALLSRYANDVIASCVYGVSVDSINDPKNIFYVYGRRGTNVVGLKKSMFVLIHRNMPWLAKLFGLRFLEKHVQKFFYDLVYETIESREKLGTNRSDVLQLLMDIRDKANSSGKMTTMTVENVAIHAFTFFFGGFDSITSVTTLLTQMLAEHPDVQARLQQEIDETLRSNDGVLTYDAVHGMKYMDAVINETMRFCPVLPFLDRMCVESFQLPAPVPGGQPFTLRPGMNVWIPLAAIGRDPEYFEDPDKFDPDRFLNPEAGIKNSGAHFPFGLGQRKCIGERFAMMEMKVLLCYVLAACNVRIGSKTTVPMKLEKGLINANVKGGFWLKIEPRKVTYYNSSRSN
T1 sequence (A0A8U1CY41 1-694 partner): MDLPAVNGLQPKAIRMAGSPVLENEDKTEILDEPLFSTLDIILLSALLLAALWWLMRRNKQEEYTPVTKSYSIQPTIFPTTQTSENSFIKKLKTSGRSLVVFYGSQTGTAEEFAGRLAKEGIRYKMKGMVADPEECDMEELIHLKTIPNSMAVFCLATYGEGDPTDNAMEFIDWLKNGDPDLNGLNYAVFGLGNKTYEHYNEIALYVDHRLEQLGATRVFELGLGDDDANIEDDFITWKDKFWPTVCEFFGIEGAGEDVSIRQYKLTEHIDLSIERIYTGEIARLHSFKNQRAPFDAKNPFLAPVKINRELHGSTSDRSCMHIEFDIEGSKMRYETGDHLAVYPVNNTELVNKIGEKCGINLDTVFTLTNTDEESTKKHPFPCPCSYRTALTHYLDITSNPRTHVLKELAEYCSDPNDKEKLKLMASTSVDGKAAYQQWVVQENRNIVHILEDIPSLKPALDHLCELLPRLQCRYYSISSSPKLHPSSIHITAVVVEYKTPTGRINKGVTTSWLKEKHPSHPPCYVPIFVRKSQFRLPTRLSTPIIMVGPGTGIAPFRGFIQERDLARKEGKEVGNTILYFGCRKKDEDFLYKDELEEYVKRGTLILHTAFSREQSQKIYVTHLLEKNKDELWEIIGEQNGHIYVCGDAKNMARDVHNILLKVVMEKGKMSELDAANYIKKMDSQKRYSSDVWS

[2] = biological target: T2, honey bee CYP9Q2 (Apis mellifera, UniProt A0A7M7R6F2); assay: Fluorescence-based BOMFC probe assay with recombinantly expressed CYP9Q2; assay type: biochemical; conditions: for Hill slope CYP9Q2: fungicides
T2 sequence (A0A7M7R6F2 1-532): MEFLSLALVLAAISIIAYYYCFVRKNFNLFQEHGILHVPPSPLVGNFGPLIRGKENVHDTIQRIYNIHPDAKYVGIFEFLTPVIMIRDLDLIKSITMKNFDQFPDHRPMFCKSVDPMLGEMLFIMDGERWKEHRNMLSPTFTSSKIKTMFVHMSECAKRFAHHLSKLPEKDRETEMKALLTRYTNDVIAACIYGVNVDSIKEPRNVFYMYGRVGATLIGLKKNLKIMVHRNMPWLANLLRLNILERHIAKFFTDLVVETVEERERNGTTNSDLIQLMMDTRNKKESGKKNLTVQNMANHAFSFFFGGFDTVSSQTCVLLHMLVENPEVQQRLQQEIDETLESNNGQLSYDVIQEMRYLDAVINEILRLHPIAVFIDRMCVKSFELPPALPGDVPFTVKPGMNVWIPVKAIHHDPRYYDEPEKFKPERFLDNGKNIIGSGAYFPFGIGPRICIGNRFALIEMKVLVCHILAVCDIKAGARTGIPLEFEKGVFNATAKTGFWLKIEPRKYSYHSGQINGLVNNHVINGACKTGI
T2 sequence (A0A8U1CY41 1-694 partner): T1 sequence (A0A8U1CY41 1-694 partner)

[3] = tested on: Apis mellifera worker bees; assay: Honey bee acute contact toxicity and synergism study; assay type: in vivo; conditions: for effect of propiconazole pretreatment on acute contact toxicity: 10 μg/bee propiconazole 1 h prior to insecticide application
Procedure, shortened: (§1)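 OECD 214 acute contact test, modified for the synergist. Mixed-age workers came from the honey super of three queen-right colonies untreated for at least 6 months. Propiconazole was applied at 10 μg/bee. Controls received acetone or propiconazole alone. Mortality was scored at 48 h. Groups were compared by unpaired t-test (P < 0.01), with SEM shown.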

[4] = biological target: T1, honey bee CYP9Q3; conditions: BOMFC probe, ref Haas et al. (2021)[33], cited from earlier work
[5] = biological target: T2, honey bee CYP9Q2; conditions: BOMFC probe, ref Haas et al. (2021)[33], cited from earlier work
[6] = Honey bee acute contact toxicity and synergism study; assay type: in vivo, Apis mellifera; conditions: female, Apis mellifera (honey bee), in vivo, topical, honey bee mortality
Procedure, shortened: as §1

[7] = biological target: T3, honey bee CYP6AQ1 (Apis mellifera, UniProt F1DPP0); assay: Fluorescence-based BOMFC probe assay with recombinantly expressed CYP6AQ1; assay type: biochemical; conditions: for inhibition of CYP6AQ1-mediated BOMFC metabolism: 100 μM
T3 sequence (F1DPP0 1-514): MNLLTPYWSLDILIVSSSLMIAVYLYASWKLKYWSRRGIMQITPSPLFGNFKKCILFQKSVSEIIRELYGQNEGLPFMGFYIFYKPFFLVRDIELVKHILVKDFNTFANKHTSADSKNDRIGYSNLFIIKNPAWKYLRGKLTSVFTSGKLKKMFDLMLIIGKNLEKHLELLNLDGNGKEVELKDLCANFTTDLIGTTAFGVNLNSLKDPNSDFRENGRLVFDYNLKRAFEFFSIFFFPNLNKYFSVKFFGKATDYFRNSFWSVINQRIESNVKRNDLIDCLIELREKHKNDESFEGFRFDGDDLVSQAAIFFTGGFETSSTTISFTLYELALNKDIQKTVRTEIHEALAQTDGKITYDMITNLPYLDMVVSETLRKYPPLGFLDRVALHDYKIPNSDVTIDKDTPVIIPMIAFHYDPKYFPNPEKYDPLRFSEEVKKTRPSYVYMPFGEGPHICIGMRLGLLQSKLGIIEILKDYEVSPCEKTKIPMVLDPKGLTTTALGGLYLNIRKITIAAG
T3 sequence (A0A8U1CY41 1-694 partner): T1 sequence (A0A8U1CY41 1-694 partner)

[8] = tested on: Drosophila melanogaster Empty × Hsp70 (reference control strain); assay: Drosophila diet overlay bioassay, control strain; assay type: in vivo; conditions: Empty × Hsp70 adults
Procedure, shortened: (§2)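 F1 adults came from crossing UAS strains carrying honey bee CYP9Q2 or CYP9Q3, or a control strain lacking the transgene, with a GAL4-Hsp70 driver. Flies were heat-shocked at 37 °C three times for 30 min the day before, then again just before testing. The test compound in acetone was diluted 1:2 in water with 0.1% (w/v) Triton X-100 and spread over artificial diet. Mortality was scored at 48 h. Values came from probit analysis; resistance ratio = transgenic LD50 / control LD50.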

[9] = tested on: transgenic Drosophila melanogaster CYP9Q2 × Hsp70; assay: Drosophila diet overlay bioassay, strain expressing honey bee CYP9Q2; assay type: in vivo; conditions: for LD50 48 h: CYP9Q2 × Hsp70 adults, diet overlay; for RR (resistance ratio): LD50 of CYP9Q2 × Hsp70 divided by LD50 of Empty × Hsp70; for Slope: probit analysis, CYP9Q2 × Hsp70
Procedure, shortened: as §2

[10] = tested on: transgenic Drosophila melanogaster CYP9Q3 × Hsp70; assay: Drosophila diet overlay bioassay, strain expressing honey bee CYP9Q3; assay type: in vivo; conditions: for LD50 48 h: CYP9Q3 × Hsp70 adults, diet overlay; for RR (resistance ratio): LD50 of CYP9Q3 × Hsp70 divided by LD50 of Empty × Hsp70; for Slope: probit analysis, CYP9Q3 × Hsp70
Procedure, shortened: as §2

[11] = tested on: Apis mellifera worker bees; conditions: honey bee, reported value; cited from earlier work
[12] = IC50 CYP9Q3, fungicides, BOMFC probe
[13] = IC50 CYP9Q2, fungicides, BOMFC probe
[14] = IC50 CYP9Q3, diamides, BOMFC probe 6.5 μM
[15] = IC50 CYP9Q2, diamides, BOMFC probe 15 μM
[16] = highest concentration tested, 100 μM

CC(C)NC(=O)N1CC(=O)N(c2cc(Cl)cc(Cl)c2)C1=O [Iprodione, iprodione]
IC50 [1, 12]: > 10 µM | IC50 [2, 13]: > 10 µM

N#Cc1c(Cl)c(Cl)c(Cl)c(C#N)c1Cl [Chlorothalonil, chlorothalonil]
IC50 [1, 12]: > 10 µM | IC50 [2, 13]: > 10 µM

CCCC1COC(Cn2cncn2)(c2ccc(Cl)cc2Cl)O1 (centres unmarked) [Propiconazole, propiconazole]
effect on control bees ([3]; propiconazole only, 10 μg/bee, test period 48 h): remained unaffected | Hill slope CYP9Q3 [4]: −1.10 | IC50 ([4]; read-out: IC50 CYP9Q3): 0.072 µM | Hill slope CYP9Q2 [5]: −0.88 | IC50 ([5]; read-out: IC50 CYP9Q2): 0.151 µM

CNC(=O)c1cc(Cl)cc(C)c1NC(=O)c1cc(Br)nn1-c1ncccc1Cl [Chlorantraniliprole]
mortality at 48 h ([6]; 0.2 μg/bee, topical 0.2 μg/bee CPR alone, 48 h): 3.6% | mortality at 48 h ([6]; 2 μg/bee, topical 2 μg/bee CPR alone, 48 h, ± SEM, n = 3): 12% | mortality at 48 h ([6]; topical application of 2 μg/bee and 0.2 μg/bee CPR alone): < 15% | effect of propiconazole pretreatment on acute contact toxicity [3]: significantly increased | IC50 [1, 14]: 17.4 µM | IC50 [2, 15]: 93.4 µM | IC50 [7]: > 100 µM | inhibition of CYP6AQ1-mediated BOMFC metabolism [7]: not inhibited | LD50 48 h [8]: 22.2 ppm | LD50 48 h [9]: 96.2 ppm | RR (resistance ratio) [9]: 4.34 | Slope [9]: 1.74 | LD50 48 h [10]: 155 ppm | RR (resistance ratio) [10]: 6.99 | Slope [10]: 2.86 | LD50 [11]: > 4 μg/bee

N#CC(CCc1ccc(Cl)cc1)(Cn1cncn1)c1ccccc1 (centres unmarked) [Fenbuconazole, fenbuconazole]
IC50 [1, 12]: 0.058 µM | Hill slope CYP9Q3 ([1]; BOMFC probe): −0.86 | IC50 [2, 13]: 0.041 µM | Hill slope CYP9Q2 ([2]; BOMFC probe): −0.67

O=C(Nc1ccccc1-c1ccc(Cl)cc1)c1cccnc1Cl [Boscalid, boscalid]
IC50 [1, 12]: 4.13 µM | Hill slope CYP9Q3 ([1]; BOMFC probe): −1.05 | IC50 [2, 13]: > 10 µM

Cc1cc(C(F)(C(F)(F)F)C(F)(F)F)ccc1NC(=O)c1cccc(I)c1C(=O)NC(C)(C)CS(C)(=O)=O [Flubendiamide, flubendiamide]
mortality at 48 h ([6]; 100 μg/bee, FLB doses of 100 μg/bee, acute contact): < 5% | effect of propiconazole pretreatment on acute contact toxicity [3]: not influenced | IC50 [1, 14]: > 100 µM | interaction with BOMFC metabolism by CYP9Q3 [1, 16]: did not show any obvious interaction | IC50 [2, 15]: > 100 µM | interaction with BOMFC metabolism by CYP9Q2 [2, 16]: did not show any obvious interaction | IC50 [7]: > 100 µM | inhibition of CYP6AQ1-mediated BOMFC metabolism [7]: did not show any obvious interaction | LD50 48 h [8]: 147 ppm | LD50 48 h [9]: 253 ppm | RR (resistance ratio) [9]: 1.73 | Slope [9]: 4.62 | LD50 48 h [10]: 179 ppm | RR (resistance ratio) [10]: 1.23 | Slope [10]: 6.97

CC1(C)CCC(Cc2ccc(Cl)cc2)C1(O)Cn1cncn1 (centres unmarked) [Metconazole, metconazole]
IC50 [1, 12]: 0.057 µM | Hill slope CYP9Q3 ([1]; BOMFC probe): −1.03 | IC50 [2, 13]: 0.033 µM | Hill slope CYP9Q2 ([2]; BOMFC probe): −0.6

COC(=O)N(OC)c1ccccc1COc1ccn(-c2ccc(Cl)cc2)n1 [Pyraclostrobin, pyraclostrobin]
IC50 [1, 12]: 7.84 µM | Hill slope CYP9Q3 ([1]; BOMFC probe): −0.56 | IC50 [2, 13]: > 10 µM

Cc1cc(C2CC2)nc(Nc2ccccc2)n1 [Cyprodinil]
IC50 [1, 12]: > 10 µM | IC50 [2, 13]: > 10 µM

CC1COC(Cn2cncn2)(c2ccc(Oc3ccc(Cl)cc3)cc2Cl)O1 (centres unmarked) [Difenoconazole, difenoconazole]
IC50 [1, 12]: 0.032 µM | IC50 ([1]; IC50 CYP9Q3, lowest IC50 value): ~0.03 µM | Hill slope CYP9Q3 ([1]; BOMFC probe): −1.02 | IC50 [2, 13]: 0.033 µM | IC50 ([2]; IC50 CYP9Q2, lowest IC50 value): ~0.03 µM | Hill slope CYP9Q2 ([2]; BOMFC probe): −0.81
